Measured values from ChEMBL document CHEMBL1132360, “N-Substituted (2,3-dihydro-1,4-benzodioxin-2-yl)methylamine derivatives as D(2) antagonists/5-HT(1A) partial agonists with potential as atypical antipsychotic agents” (J Med Chem, 1999).

Key:
[1] = target: T1, Adrenergic receptor alpha-1 (Homo sapiens, UniProt P35348+P25100+P35368); assay: Binding affinity towards Alpha-1 adrenergic receptor in human cortex membranes; assay type: cell membranes
T1 sequence (P35348 whole entry): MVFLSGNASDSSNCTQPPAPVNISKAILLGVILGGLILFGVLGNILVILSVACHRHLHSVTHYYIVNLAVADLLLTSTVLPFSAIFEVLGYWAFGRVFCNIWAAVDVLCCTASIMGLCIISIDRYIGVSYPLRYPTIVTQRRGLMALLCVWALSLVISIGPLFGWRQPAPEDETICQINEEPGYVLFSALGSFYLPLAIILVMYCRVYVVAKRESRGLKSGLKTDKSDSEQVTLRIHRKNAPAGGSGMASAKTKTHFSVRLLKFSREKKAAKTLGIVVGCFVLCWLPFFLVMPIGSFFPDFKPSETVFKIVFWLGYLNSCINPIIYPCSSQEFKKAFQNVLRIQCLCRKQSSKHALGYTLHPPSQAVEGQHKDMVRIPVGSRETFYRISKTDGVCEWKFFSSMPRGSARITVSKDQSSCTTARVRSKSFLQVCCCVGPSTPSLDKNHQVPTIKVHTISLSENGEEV
T1 sequence (P25100 whole entry): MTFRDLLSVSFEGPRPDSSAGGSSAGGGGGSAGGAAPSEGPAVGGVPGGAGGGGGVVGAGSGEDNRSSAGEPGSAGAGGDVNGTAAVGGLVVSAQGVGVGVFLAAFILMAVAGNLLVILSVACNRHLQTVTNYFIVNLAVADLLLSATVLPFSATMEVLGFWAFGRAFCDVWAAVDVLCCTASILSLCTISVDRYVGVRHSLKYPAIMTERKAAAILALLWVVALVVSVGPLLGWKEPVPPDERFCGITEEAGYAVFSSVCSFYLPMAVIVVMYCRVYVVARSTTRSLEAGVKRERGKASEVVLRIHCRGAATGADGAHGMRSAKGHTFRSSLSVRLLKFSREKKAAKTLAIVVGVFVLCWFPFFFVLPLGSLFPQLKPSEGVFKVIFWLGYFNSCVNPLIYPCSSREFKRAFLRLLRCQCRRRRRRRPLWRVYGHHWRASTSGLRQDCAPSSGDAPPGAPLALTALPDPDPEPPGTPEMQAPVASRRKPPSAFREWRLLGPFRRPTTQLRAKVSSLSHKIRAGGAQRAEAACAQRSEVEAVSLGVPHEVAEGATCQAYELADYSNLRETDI
T1 sequence (P35368 whole entry): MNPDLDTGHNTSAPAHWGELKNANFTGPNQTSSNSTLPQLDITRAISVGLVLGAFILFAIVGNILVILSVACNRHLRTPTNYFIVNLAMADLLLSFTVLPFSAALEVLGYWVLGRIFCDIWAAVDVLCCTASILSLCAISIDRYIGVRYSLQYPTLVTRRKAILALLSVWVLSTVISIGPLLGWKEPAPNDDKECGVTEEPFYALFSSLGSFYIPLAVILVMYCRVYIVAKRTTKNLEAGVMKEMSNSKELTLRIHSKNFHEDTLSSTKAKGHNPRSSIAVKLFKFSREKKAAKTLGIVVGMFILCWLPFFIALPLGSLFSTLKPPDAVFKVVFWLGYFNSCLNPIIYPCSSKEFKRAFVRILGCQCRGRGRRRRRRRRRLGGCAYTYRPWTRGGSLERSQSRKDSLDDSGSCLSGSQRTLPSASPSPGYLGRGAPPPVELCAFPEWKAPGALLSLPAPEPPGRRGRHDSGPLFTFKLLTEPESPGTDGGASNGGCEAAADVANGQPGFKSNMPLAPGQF

Mus musculus [2] = assay: Antagonistic activity against apomorphine induced climbing in the mouse after po administration; assay type: functional
Method in brief: (§1)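 Male CD1 mice (20–25 g), groups of 10, dosed po with compound or vehicle ([…]) at set times before apomorphine 0.88 mg/kg sc. Each mouse placed in an inverted open-ended wire cage; climbing scored 0–2 at 10 and 20 min after apomorphine.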

[3] = target: T2, 5-hydroxytryptamine receptor 1A (Rattus norvegicus, UniProt P19327); assay: Binding affinity towards 5-hydroxytryptamine 1A receptor from rat brain using [3H]-8-OH-DPAT as radioligand
T2 sequence (P19327 whole entry): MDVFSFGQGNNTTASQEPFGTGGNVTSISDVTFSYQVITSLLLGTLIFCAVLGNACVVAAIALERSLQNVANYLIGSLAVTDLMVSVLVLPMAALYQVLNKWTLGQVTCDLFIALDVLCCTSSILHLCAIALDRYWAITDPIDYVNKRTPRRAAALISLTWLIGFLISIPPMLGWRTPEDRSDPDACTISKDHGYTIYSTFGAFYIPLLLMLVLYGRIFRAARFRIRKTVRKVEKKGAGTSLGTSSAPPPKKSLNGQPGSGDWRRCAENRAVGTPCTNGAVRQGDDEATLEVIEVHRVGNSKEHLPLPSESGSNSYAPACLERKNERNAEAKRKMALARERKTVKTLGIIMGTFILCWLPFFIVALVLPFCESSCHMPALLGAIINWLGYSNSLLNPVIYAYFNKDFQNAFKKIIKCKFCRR

[4] = target: T3, 5-hydroxytryptamine receptor 1A (Rattus norvegicus) (UniProt P19327); assay: The compound was tested binding affinity against 5-hydroxytryptamine 1A receptor from rat brain using [3H]8-OH-DPAT as radioligand at 10e-6 M.
T3 sequence (whole entry): T2 sequence (P19327 whole entry)
Method in brief: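 Adult male CD rat hippocampal membranes (endogenous 5-HT removed by 37 °C, 10 min incubation) in 50 mM Tris-HCl pH 7.7 plus CaCl2, ascorbate, pargyline; incubated with 2 nM [3H]8-OH-DPAT and test compound at 10⁻⁶ M, 30 min, 25 °C; 10 μM 5-HT defines nonspecific binding. Specific binding with and without compound gives percent displacement.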

[5] = target: Adrenergic receptor alpha-1 (Homo sapiens) (UniProt P35348+P25100+P35368); assay: Compound was tested for binding affinity towards Alpha-1 adrenergic receptor in human cortex membranes; assay type: cell membranes; details: concentration not given here
Method in brief: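 Postmortem human cortex membranes (stored −80 °C, final in 50 mM Tris-HCl pH 7.6) incubated with [3H]prazosin 0.1 nM and compound at 10⁻⁶ M or 10 concentrations, 30 min at 30 °C; phentolamine 5 μM defines nonspecific binding. Bound ligand by filtration and scintillation counting; Ki from IC50 by Cheng–Prusoff, ±SEM; percentages are displacement at 10⁻⁶ M.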

Mus musculus [6] = assay: The compound was tested for antagonistic activity against apomorphine induced climbing in the mouse, percentages are for reduction in climbing after peroral administration; assay type: functional; details: po
Method in brief: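 Groups of 10 male CD1 mice (20–25 g) dosed po with test compound or vehicle at set times before apomorphine 0.88 mg/kg sc. Mice were placed singly in inverted wire cages and climbing was scored 0–2 at 10 and 20 min after apomorphine. Percent reduction in climbing is given at the stated dose.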

Rattus norvegicus = assay: The compound was tested in vivo for induction of catalepsy in rat after ip administration; assay type: functional
Method in brief: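 Male rats (130–190 g), groups of five, injected ip with compound solution (1 mL/kg). Catalepsy assessed at three times by placing each paw on a 45 mm rubber bung; a paw held 15 s scores 1 (group maximum 20 = 100%). ED50 from percent catalepsy at the final reading, by adapted Litchfield–Wilcoxon.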

Mus musculus [7] = assay: Percent reduction in apomorphine induced climbing in mouse at 50 mg/Kg of compound given perorally; assay type: functional
Method in brief: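 Male CD1 mice (20–25 g), groups of 10, given compound po (vehicle 0.1 mL/kg) at 50 mg/kg before apomorphine 0.88 mg/kg sc. Climbing in inverted open-ended wire cages scored 0–2 at 10 and 20 min after apomorphine; percent reduction in climbing at that dose reported.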

Mus musculus [8] = assay: The compound was tested for antagonistic activity against apomorphine induced climbing in the mouse after po administration; assay type: functional; method in brief: as §1

SMILES	Ki [1] [µM]	Ki [3] [µM]	ED50 (Mus musculus [2]) [mg/kg]	ED50 (Rattus norvegicus) [mg/kg]	other results
c1ccc(N2CCC(CNCC3COc4ccccc4O3)CC2)nc1 (stereo in doubt; 12) [listing 1 of 2 here]	–	–	23	–	–
CN(CC1CCN(c2ncccn2)CC1)CC1COc2ccccc2O1 (centres undefined)	0.348	–	–	–	inhibition [4]: 85%
c1ccc(N2CCC(CNCC3COc4ccccc4O3)CC2)nc1 (stereo in doubt; 13) [listing 1 of 2 here]	–	–	–	–	inhibition [5]: 84%; inhibition [4]: 82%
O=C(CCCN1CCC(O)(c2ccc(Cl)cc2)CC1)c1ccc(F)cc1 [HALOPERIDOL]	–	–	–	0.44	ED50 (Mus musculus [6]): 0.16 mg/kg
COc1ccccc1N1CCC(CNCC2COc3cccc(O)c3O2)CC1 (centres undefined)	> 0.5	–	33	–	inhibition [4]: 94%
CC1(CNCC2CCN(c3ncccn3)CC2)COc2ccccc2O1 (centres undefined)	0.132	0.195	–	–	–
c1cnc(NCC2CCN(CC3COc4ccccc4O3)CC2)nc1 (stereo in doubt; 8)	0.023	0.021	–	–	–
c1cnc(NCCCNCC2COc3ccccc3O2)nc1 (centres undefined)	–	0.0031	6	–	–
Cc1nc2n(c(=O)c1CCN1CCC(c3noc4cc(F)ccc34)CC1)CCCC2 [RISPERIDONE]	–	–	–	1.75	ED50 (Mus musculus [6]): 0.3 mg/kg
CC1Oc2ccccc2OC1CNCC1CCN(c2ncccn2)CC1 (centres undefined)	> 0.5	> 0.5	134	775	–
c1ccc(N2CCC(CNCC3COc4ccccc4O3)CC2)nc1 (stereo in doubt; 13) [listing 2 of 2 here]	–	–	–	–	Reduction (Mus musculus [7]): 55%
Cc1cc2c(s1)Nc1ccccc1N=C2N1CCN(C)CC1 [OLANZAPINE]	–	–	4.87	6.07	–
COc1cccc2c1OC(CNCC1CCN(c3ncccn3)CC1)CO2 (centres undefined)	0.0023	0.0006	2.4	–	–
c1ccc(N2CCC(CNCC3COc4ccccc4O3)CC2)nc1 (stereo in doubt; 12) [listing 2 of 2 here]	–	–	–	–	inhibition [5]: 98%; inhibition [4]: 98%
COc1ccccc1N1CCC(CNCC2COc3cccc(F)c3O2)CC1 (centres undefined)	0.012	0.016	4	23	–
CN1CCN(C2=Nc3cc(Cl)ccc3Nc3ccccc32)CC1 [CLOZAPINE]	–	–	–	33.9	ED50 (Mus musculus [6]): 9.5 mg/kg
COc1ccccc1NCC1CCN(CC2COc3ccccc3O2)CC1 (centres undefined)	0.02	0.02	62	–	–
c1ccc2c(c1)OCC(CNCC1CCN(c3cccc4c3OCCO4)CC1)O2 (centres undefined)	0.038	0.018	32	> 200	–
c1cnc(NCC2CCN(CC3COc4ccccc4O3)CC2)nc1 (stereo in doubt; 9)	0.208	0.463	–	–	–
COc1cccc2c1OCC(CNCC1CCN(c3ncccn3)CC1)O2 (centres undefined)	0.234	0.128	–	–	–
COc1cccc(N2CCC(CNCC3COc4ccccc4O3)CC2)c1 (centres undefined)	–	–	–	–	Reduction (Mus musculus [8]): 45%

Second part, led by results:

Ki [1] [µM]	Ki [3] [µM]	SMILES	ED50 (Mus musculus [2]) [mg/kg]	ED50 (Rattus norvegicus) [mg/kg]	other results
0.047	0.029	c1ccc(N2CCC(CNCC3COc4ccccc4O3)CC2)cc1 (centres undefined)	39	–	–
0.044	0.015	COc1ccc(N2CCC(CNCC3COc4ccccc4O3)CC2)cc1 (centres undefined)	11	–	–
0.074	0.037	COc1ccccc1N1CCC(CNC[C@@H]2COc3ccccc3O2)CC1	38	–	–
0.023	0.008	COc1ccccc1N1CCC(CNC[C@H]2COc3ccccc3O2)CC1	7	50	–
0.117	0.025	c1cnc(N2CCC(CNC[C@@H]3COc4ccccc4O3)CC2)nc1	–	–	Reduction (Mus musculus [7]): 77%
0.094	0.017	Clc1ccccc1N1CCC(CNCC2COc3ccccc3O2)CC1 (centres undefined)	–	–	–
0.018	0.0027	c1cnc(N2CCC(CNC[C@H]3COc4ccccc4O3)CC2)nc1	9	44	–
0.033	0.003	c1ccc2c(c1)OCC(CNCC1CCN(c3cccc4c3OCC4)CC1)O2 (centres undefined)	18	107	–
